From ChEMBL document CHEMBL3627671, “Novel derivatives of nitro-substituted salicylic acids: Synthesis, antimicrobial activity and cytotoxicity” (Bioorg Med Chem, 2015)
≈ marks a conversion by molar mass, not a printed value.

Key:
Format in all cases: functional
Klebsiella pneumoniae [1] = assay: Antibacterial activity against Klebsiella pneumoniae D 11750/08 after 48 hrs by microdilution broth method; details: D 11750/08, 48 h
How it was run: (§1)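 Mueller-Hinton broth microdilution (modified M07-A07), pH 7.4 (±0.2). Compounds dissolved in DMSO, tested at final 500 to 0.49 µmol/L. Inoculum in sterile water matched to 0.5 McFarland. Incubated in the dark, humid atmosphere, 35 °C, read at 24 and 48 h visually and at 540 nm. MIC taken as ≥95% growth reduction (IC95) versus control.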

Trichosporon asahii [2] = assay: Antifungal activity against Trichosporon asahii 1188 after 24 hrs by microdilution broth method; details: Trichosporon asahii, 1188, 24 h
How it was run: (§2)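 CLSI M27-A3 broth microdilution in RPMI 1640 with glutamine, buffered to pH 7.0 with MOPS; DMSO diluent. Yeast inoculum 5 × 10^3 ± 0.2 CFU/mL. Moulds grown on Sabouraud agar 3–10 days before spore harvest, final inoculum 0.5-5 × 10^4 CFU/mL, checked in a Bürker chamber. Incubated dark, humid, 35 °C, read at 24 and 48 h visually and at 540 nm. MIC taken as ≥80% (yeasts) or ≥50% (filamentous) growth reduction versus control.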

Staphylococcus aureus [3] = assay: Antibacterial activity against Staphylococcus aureus CCM 4516/08 after 48 hrs by microdilution broth method; details: CCM 4516/08, 48 h
Mycobacterium avium [4] = assay: Antimycobacterial activity against Mycobacterium avium 330/80 after 14 days; details: 330/80, 336 h
Mycobacterium kansasii [5] = assay: Antimycobacterial activity against Mycobacterium kansasii 6509/96 after 14 days; details: 6509/96, 336 h
How it was run: (§3)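 Šula's semisynthetic medium micromethod at 37 °C, read after 7, 14 and 21 days. The 1.0 McFarland suspension was diluted 10^-4. MIC determined. 6509/96 is a clinical isolate.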

Candida tropicalis [6] = assay: Antifungal activity against Candida tropicalis 156 after 24 hrs by microdilution broth method; details: Candida tropicalis, 156, 24 h; how it was run: as §2
Mycobacterium kansasii [7] = assay: Antimycobacterial activity against Mycobacterium kansasii 235/80 after 14 days; details: 235/80, 336 h; how it was run: as §3
Lichtheimia corymbifera [8] = assay: Antifungal activity against Absidia corymbifera 272 after 24 hrs by microdilution broth method; details: Lichtheimia corymbifera, 272, 24 h; how it was run: as §2
Enterococcus sp. [9] = assay: Antibacterial activity against Enterococcus sp. J 14365/08 after 48 hrs by microdilution broth method; details: J 14365/08, 48 h; how it was run: as §1
Mycobacterium kansasii [10] = assay: Antimycobacterial activity against Mycobacterium kansasii 6509/96 after 21 days; details: 6509/96, 504 h; how it was run: as §3
Mycobacterium kansasii [11] = assay: Antimycobacterial activity against Mycobacterium kansasii 235/80 after 21 days; details: 235/80, 504 h; how it was run: as §3
Escherichia coli [12] = assay: Antibacterial activity against Escherichia coli CCM4517 after 24 hrs by microdilution broth method; details: CCM4517, 24 h; how it was run: as §1
Klebsiella pneumoniae [13] = assay: Antibacterial activity against Klebsiella pneumoniae D 11750/08 after 24 hrs by microdilution broth method; details: D 11750/08, 24 h; how it was run: as §1
Staphylococcus aureus [14] = assay: Antibacterial activity against methicillin-resistant Staphylococcus aureus H 5996/08 after 48 hrs by microdilution broth method; details: H 5996/08, 48 h
Aspergillus fumigatus [15] = assay: Antifungal activity against Aspergillus fumigatus 231 after 24 hrs by microdilution broth method; details: Aspergillus fumigatus, 231, 24 h; how it was run: as §2
Lichtheimia corymbifera [16] = assay: Antifungal activity against Absidia corymbifera 272 after 48 hrs by microdilution broth method; details: Lichtheimia corymbifera, 272, 48 h; how it was run: as §2
Candida albicans [17] = assay: Antifungal activity against Candida albicans ATCC 44859 after 24 hrs by microdilution broth method; details: ATCC 44859, 24 h; how it was run: as §2
[18] = test system: Mycobacterium tuberculosis; assay: Antimycobacterial activity against Mycobacterium tuberculosis H37Rv 331/88 after 21 days; details: H37Rv 331/88, 504 h
Candida albicans [19] = assay: Antifungal activity against Candida albicans ATCC 44859 after 48 hrs by microdilution broth method; details: ATCC 44859, 48 h; how it was run: as §2
[20] = test system: Trichophyton mentagrophytes; assay: Antifungal activity against Trichophyton mentagrophytes 445 after 24 hrs by microdilution broth method; details: Trichophyton mentagrophytes, 445, 24 h
Staphylococcus aureus [21] = assay: Antibacterial activity against Staphylococcus aureus CCM 4516/08 after 24 hrs by microdilution broth method; details: CCM 4516/08, 24 h
Pseudomonas aeruginosa [22] = assay: Antibacterial activity against Pseudomonas aeruginosa CCM 1961 after 24 hrs by microdilution broth method; details: CCM 1961, 24 h; how it was run: as §1
[23] = test system: Trichophyton mentagrophytes; assay: Antifungal activity against Trichophyton mentagrophytes 445 after 48 hrs by microdilution broth method; details: Trichophyton mentagrophytes, 445, 48 h
Pichia kudriavzevii [24] = assay: Antifungal activity against Candida krusei E28 after 48 hrs by microdilution broth method; details: E28, 48 h; how it was run: as §2
Mycobacterium avium [25] = assay: Antimycobacterial activity against Mycobacterium avium 330/80 after 21 days; details: 330/80, 504 h
Staphylococcus aureus [26] = assay: Antibacterial activity against methicillin-resistant Staphylococcus aureus H 5996/08 after 24 hrs by microdilution broth method; details: H 5996/08, 24 h
[27] = test system: Staphylococcus epidermidis; assay: Antibacterial activity against Staphylococcus epidermidis H 6966/08 after 24 hrs by microdilution broth method; details: H 6966/08, 24 h; how it was run: as §1
Mycobacterium kansasii [28] = assay: Antimycobacterial activity against Mycobacterium kansasii 235/80 after 7 days; details: 235/80, 168 h; how it was run: as §3
Klebsiella pneumoniae [29] = assay: Antibacterial activity against ESBL-positive Klebsiella pneumoniae J 14368/08 after 24 hrs by microdilution broth method; details: J 14368/08, 24 h; how it was run: as §1
[30] = test system: Mycobacterium tuberculosis; assay: Antimycobacterial activity against Mycobacterium tuberculosis H37Rv 331/88 after 14 days; details: H37Rv 331/88, 336 h
Enterococcus sp. [31] = assay: Antibacterial activity against Enterococcus sp. J 14365/08 after 24 hrs by microdilution broth method; details: J 14365/08, 24 h; how it was run: as §1
Aspergillus fumigatus [32] = assay: Antifungal activity against Aspergillus fumigatus 231 after 48 hrs by microdilution broth method; details: Aspergillus fumigatus, 231, 48 h; how it was run: as §2
Pichia kudriavzevii [33] = assay: Antifungal activity against Candida krusei E28 after 24 hrs by microdilution broth method; details: E28, 24 h; how it was run: as §2
[34] = test system: Staphylococcus epidermidis; assay: Antibacterial activity against Staphylococcus epidermidis H 6966/08 after 48 hrs by microdilution broth method; details: H 6966/08, 48 h; how it was run: as §1
Klebsiella pneumoniae [35] = assay: Antibacterial activity against ESBL-positive Klebsiella pneumoniae J 14368/08 after 48 hrs by microdilution broth method; details: J 14368/08, 48 h; how it was run: as §1
Trichosporon asahii [36] = assay: Antifungal activity against Trichosporon asahii 1188 after 48 hrs by microdilution broth method; details: Trichosporon asahii, 1188, 48 h; how it was run: as §2
Escherichia coli [37] = assay: Antibacterial activity against Escherichia coli CCM4517 after 48 hrs by microdilution broth method; details: CCM4517, 48 h; how it was run: as §1
Mycobacterium kansasii [38] = assay: Antimycobacterial activity against Mycobacterium kansasii 6509/96 after 7 days; details: 6509/96, 168 h; how it was run: as §3
Nakaseomyces glabratus [39] = assay: Antifungal activity against Candida glabrata 20/I after 24 hrs by microdilution broth method; how it was run: as §2
Nakaseomyces glabratus [40] = assay: Antifungal activity against Candida glabrata 20/I after 48 hrs by microdilution broth method; how it was run: as §2
Pseudomonas aeruginosa [41] = assay: Antibacterial activity against Pseudomonas aeruginosa CCM 1961 after 48 hrs by microdilution broth method; details: CCM 1961, 48 h; how it was run: as §1
Candida tropicalis [42] = assay: Antifungal activity against Candida tropicalis 156 after 48 hrs by microdilution broth method; details: Candida tropicalis, 156, 48 h; how it was run: as §2

**Q.** `O=C(Nc1cccc(Cl)c1)c1cc([N+](=O)[O-])ccc1O` was tested. Which MIC (Klebsiella pneumoniae [1]) did it give?
**A.** The MIC was > 500 µM.

**Q.** And the MIC (Trichosporon asahii [2])?
**A.** Its MIC is > 500 µM.

**Q.** What about the MIC (Staphylococcus aureus [3]) of the same compound?
**A.** Its MIC is 62.5 µM (≈ 18.3 µg/mL).

**Q.** And the MIC (Mycobacterium avium [4])?
**A.** The MIC was 125 µM (≈ 36.6 µg/mL).

**Q.** And the MIC (Mycobacterium kansasii [5])?
**A.** Its MIC is 62.5 µM (≈ 18.3 µg/mL).

**Q.** And the MIC (Candida tropicalis [6])?
**A.** The MIC was > 500 µM.

**Q.** What about the MIC (Mycobacterium kansasii [7]) of the same compound?
**A.** Its MIC is 32 µM (≈ 9.37 µg/mL).

**Q.** What about the MIC (Lichtheimia corymbifera [8]) of the same compound?
**A.** Its MIC is > 500 µM.

**Q.** And the MIC (Enterococcus sp. [9])?
**A.** Its MIC is > 500 µM.

**Q.** What about the MIC (Mycobacterium kansasii [10]) of the same compound?
**A.** The MIC was 62.5 µM (≈ 18.3 µg/mL).

**Q.** What about the MIC (Mycobacterium kansasii [11]) of the same compound?
**A.** Its MIC is 62.5 µM (≈ 18.3 µg/mL).

**Q.** And the MIC (Escherichia coli [12])?
**A.** Its MIC is > 500 µM.

**Q.** What about the MIC (Klebsiella pneumoniae [13]) of the same compound?
**A.** Its MIC is > 500 µM.

**Q.** And the MIC (Staphylococcus aureus [14])?
**A.** Its MIC is 62.5 µM (≈ 18.3 µg/mL).

**Q.** What about the MIC (Aspergillus fumigatus [15]) of the same compound?
**A.** Its MIC is 500 µM (≈ 146 µg/mL).

**Q.** And the MIC (Lichtheimia corymbifera [16])?
**A.** Its MIC is > 500 µM.

**Q.** And the MIC (Candida albicans [17])?
**A.** Its MIC is > 500 µM.

**Q.** And the MIC [18]?
**A.** The MIC was 16 µM (≈ 4.68 µg/mL).

**Q.** What about the MIC (Candida albicans [19]) of the same compound?
**A.** The MIC was > 500 µM.

**Q.** What about the MIC [20] of the same compound?
**A.** Its MIC is 250 µM (≈ 73.2 µg/mL).

**Q.** And the MIC (Staphylococcus aureus [21])?
**A.** The MIC was 31.2 µM (≈ 9.15 µg/mL).

**Q.** What about the MIC (Pseudomonas aeruginosa [22]) of the same compound?
**A.** The MIC was > 500 µM.

**Q.** What about the MIC [23] of the same compound?
**A.** Its MIC is 250 µM (≈ 73.2 µg/mL).

**Q.** And the MIC (Pichia kudriavzevii [24])?
**A.** Its MIC is > 500 µM.

**Q.** What about the MIC (Mycobacterium avium [25]) of the same compound?
**A.** The MIC was 125 µM (≈ 36.6 µg/mL).

**Q.** And the MIC (Staphylococcus aureus [26])?
**A.** The MIC was 62.5 µM (≈ 18.3 µg/mL).

**Q.** And the MIC [27]?
**A.** The MIC was 62.5 µM (≈ 18.3 µg/mL).

**Q.** And the MIC (Mycobacterium kansasii [28])?
**A.** Its MIC is 16 µM (≈ 4.68 µg/mL).

**Q.** What about the MIC (Klebsiella pneumoniae [29]) of the same compound?
**A.** The MIC was > 500 µM.

**Q.** What about the MIC [30] of the same compound?
**A.** The MIC was 16 µM (≈ 4.68 µg/mL).

**Q.** What about the MIC (Enterococcus sp. [31]) of the same compound?
**A.** Its MIC is 500 µM (≈ 146 µg/mL).

**Q.** What about the MIC (Aspergillus fumigatus [32]) of the same compound?
**A.** The MIC was 500 µM (≈ 146 µg/mL).

**Q.** What about the MIC (Pichia kudriavzevii [33]) of the same compound?
**A.** The MIC was 500 µM (≈ 146 µg/mL).

**Q.** And the MIC [34]?
**A.** The MIC was 62.5 µM (≈ 18.3 µg/mL).

**Q.** And the MIC (Klebsiella pneumoniae [35])?
**A.** Its MIC is > 500 µM.

**Q.** And the MIC (Trichosporon asahii [36])?
**A.** The MIC was > 500 µM.

**Q.** And the MIC (Escherichia coli [37])?
**A.** The MIC was > 500 µM.

**Q.** What about the MIC (Mycobacterium kansasii [38]) of the same compound?
**A.** The MIC was 32 µM (≈ 9.37 µg/mL).

**Q.** What about the MIC (Nakaseomyces glabratus [39]) of the same compound?
**A.** The MIC was > 500 µM.

**Q.** And the MIC (Nakaseomyces glabratus [40])?
**A.** The MIC was > 500 µM.

**Q.** What about the MIC (Pseudomonas aeruginosa [41]) of the same compound?
**A.** The MIC was > 500 µM.

**Q.** And the MIC (Candida tropicalis [42])?
**A.** The MIC was > 500 µM.
